# Test system: U2OS
# Experiment: Multiplex assay against U2OS
# Type: toxicity, cell-based
# Details: human
# Summary of the method: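 On a CQ1 microscope at 37°C and 5% CO2, live cells were imaged after compound addition. They had been stained at seeding with Hoechst33342, BioTracker Green Microtubule Cytoskeleton Dye, MitoTracker Red and Annexin V Alexa Fluor 680. CellPathfinder machine-learning gating assigned cells to Hoechst high-intensity objects or normal cells, normal cells to healthy, pyknosed or fragmented nuclei, and pyknosed cells to mitotic or apoptotic. Tubulin, mitochondrial-mass and membrane-permeability phenotypes are per cents of healthy-nucleus cells.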
# [1] = 12 h, 1 µM, compound concentration 1 uM, replicate 1
# [2] = 12 h, 1 µM, compound concentration 1 uM, replicate 2
# [3] = 12 h, 10 µM, compound concentration 10 uM, replicate 1
# [4] = 12 h, 10 µM, compound concentration 10 uM, replicate 2
# [5] = 24 h, 1 µM, compound concentration 1 uM, replicate 1
# [6] = 24 h, 1 µM, compound concentration 1 uM, replicate 2
# [7] = 24 h, 10 µM, compound concentration 10 uM, replicate 1
# [8] = 24 h, 10 µM, compound concentration 10 uM, replicate 2
# [9] = 48 h, 1 µM, compound concentration 1 uM, replicate 1
# [10] = 48 h, 1 µM, compound concentration 1 uM, replicate 2
# [11] = 48 h, 10 µM, compound concentration 10 uM, replicate 1
# [12] = 48 h, 10 µM, compound concentration 10 uM, replicate 2
smiles,measurement,setting,value
OCCCNc1cc(-c2ccnc(Nc3cccc(Cl)c3)n2)ccn1,Population Apoptotic (%),[1],88%
same,Population Fragmented Nuclei (%),[1],38%
same,Population Healthy Nuclei (%),[1],52%
same,Population Hoechst High Intensity Objects (%),[1],3%
same,Population Membrane Permeable-Phenotype (%),[1],8%
same,Population Mitochondria Different-Phenotype (%),[1],4%
same,Population Mitotic Cells (%),[1],11%
same,Population Normal (%),[1],97%
same,Population Pyknosed Nuclei (%),[1],9%
same,Population Tubulin-Different-Phenotype (%),[1],4%
same,Total Cell Count,[1],200
same,Population Apoptotic (%),[2],80%
same,Population Fragmented Nuclei (%),[2],27%
same,Population Healthy Nuclei (%),[2],51%
same,Population Hoechst High Intensity Objects (%),[2],5%
same,Population Membrane Permeable-Phenotype (%),[2],10%
same,Population Mitochondria Different-Phenotype (%),[2],18%
same,Population Mitotic Cells (%),[2],20%
same,Population Normal (%),[2],94%
same,Population Pyknosed Nuclei (%),[2],20%
same,Population Tubulin-Different-Phenotype (%),[2],5%
same,Total Cell Count,[2],76
same,Population Apoptotic (%),[3],85%
same,Population Fragmented Nuclei (%),[3],37%
same,Population Healthy Nuclei (%),[3],56%
same,Population Hoechst High Intensity Objects (%),[3],4%
same,Population Membrane Permeable-Phenotype (%),[3],46%
same,Population Mitochondria Different-Phenotype (%),[3],36%
same,Population Mitotic Cells (%),[3],14%
same,Population Normal (%),[3],95%
same,Population Pyknosed Nuclei (%),[3],6%
same,Population Tubulin-Different-Phenotype (%),[3],46%
same,Total Cell Count,[3],237
same,Population Apoptotic (%),[4],91%
same,Population Fragmented Nuclei (%),[4],24%
same,Population Healthy Nuclei (%),[4],64%
same,Population Hoechst High Intensity Objects (%),[4],10%
same,Population Membrane Permeable-Phenotype (%),[4],47%
same,Population Mitochondria Different-Phenotype (%),[4],51%
same,Population Mitotic Cells (%),[4],8%
same,Population Normal (%),[4],89%
same,Population Pyknosed Nuclei (%),[4],11%
same,Population Tubulin-Different-Phenotype (%),[4],61%
same,Total Cell Count,[4],118
same,Population Apoptotic (%),[5],96%
same,Population Fragmented Nuclei (%),[5],43%
same,Population Healthy Nuclei (%),[5],43%
same,Population Hoechst High Intensity Objects (%),[5],7%
same,Population Membrane Permeable-Phenotype (%),[5],10%
same,Population Mitochondria Different-Phenotype (%),[5],10%
same,Population Mitotic Cells (%),[5],4%
same,Population Normal (%),[5],92%
same,Population Pyknosed Nuclei (%),[5],13%
same,Population Tubulin-Different-Phenotype (%),[5],6%
same,Total Cell Count,[5],200
same,Population Apoptotic (%),[6],94%
same,Population Fragmented Nuclei (%),[6],40%
same,Population Healthy Nuclei (%),[6],33%
same,Population Membrane Permeable-Phenotype (%),[6],16%
same,Population Mitochondria Different-Phenotype (%),[6],25%
same,Population Mitotic Cells (%),[6],5%
same,Population Pyknosed Nuclei (%),[6],25%
same,Population Tubulin-Different-Phenotype (%),[6],16%
same,Total Cell Count,[6],77
same,Population Apoptotic (%),[7],88%
same,Population Fragmented Nuclei (%),[7],37%
same,Population Healthy Nuclei (%),[7],50%
same,Population Hoechst High Intensity Objects (%),[7],11%
same,Population Membrane Permeable-Phenotype (%),[7],34%
same,Population Mitochondria Different-Phenotype (%),[7],40%
same,Population Mitotic Cells (%),[7],12%
same,Population Normal (%),[7],88%
same,Population Pyknosed Nuclei (%),[7],12%
same,Population Tubulin-Different-Phenotype (%),[7],37%
same,Total Cell Count,[7],229
same,Population Apoptotic (%),[8],95%
same,Population Fragmented Nuclei (%),[8],30%
same,Population Healthy Nuclei (%),[8],49%
same,Population Hoechst High Intensity Objects (%),[8],12%
same,Population Membrane Permeable-Phenotype (%),[8],43%
same,Population Mitochondria Different-Phenotype (%),[8],54%
same,Population Mitotic Cells (%),[8],4%
same,Population Normal (%),[8],87%
same,Population Pyknosed Nuclei (%),[8],20%
same,Population Tubulin-Different-Phenotype (%),[8],61%
same,Total Cell Count,[8],128
same,Population Apoptotic (%),[9],95%
same,Population Fragmented Nuclei (%),[9],56%
same,Population Healthy Nuclei (%),[9],22%
same,Population Hoechst High Intensity Objects (%),[9],16%
same,Population Membrane Permeable-Phenotype (%),[9],30%
same,Population Mitochondria Different-Phenotype (%),[9],14%
same,Population Mitotic Cells (%),[9],4%
same,Population Normal (%),[9],83%
same,Population Pyknosed Nuclei (%),[9],21%
same,Population Tubulin-Different-Phenotype (%),[9],26%
same,Total Cell Count,[9],227
same,Population Apoptotic (%),[10],100%
same,Population Fragmented Nuclei (%),[10],59%
same,Population Healthy Nuclei (%),[10],11%
same,Population Hoechst High Intensity Objects (%),[10],12%
same,Population Mitochondria Different-Phenotype (%),[10],20%
same,Population Mitotic Cells (%),[10],0%
same,Population Normal (%),[10],87%
same,Population Pyknosed Nuclei (%),[10],28%
same,Population Tubulin-Different-Phenotype (%),[10],10%
same,Total Cell Count,[10],99
same,Population Apoptotic (%),[11],94%
same,Population Fragmented Nuclei (%),[11],47%
same,Population Healthy Nuclei (%),[11],31%
same,Population Hoechst High Intensity Objects (%),[11],21%
same,Population Membrane Permeable-Phenotype (%),[11],43%
same,Population Mitochondria Different-Phenotype (%),[11],45%
same,Population Mitotic Cells (%),[11],5%
same,Population Normal (%),[11],78%
same,Population Pyknosed Nuclei (%),[11],21%
same,Population Tubulin-Different-Phenotype (%),[11],45%
same,Total Cell Count,[11],223
same,Population Apoptotic (%),[12],96%
same,Population Fragmented Nuclei (%),[12],50%
same,Population Healthy Nuclei (%),[12],25%
same,Population Hoechst High Intensity Objects (%),[12],23%
same,Population Membrane Permeable-Phenotype (%),[12],65%
same,Population Mitochondria Different-Phenotype (%),[12],34%
same,Population Mitotic Cells (%),[12],4%
same,Population Normal (%),[12],76%
same,Population Pyknosed Nuclei (%),[12],24%
same,Population Tubulin-Different-Phenotype (%),[12],65%
same,Total Cell Count,[12],134

# Reference: ChEMBL document CHEMBL5058577, “EUbOPEN Chemogenomics Library 2 (Multiplex)” (2022)
